{"data": "Published values pooled from the literature", "effect on": "enzyme activity", "mode": "inhibitor", "CDK2 with cyclin A": "Cyclin-dependent kinase 2, with cyclin A (CDK2, Homo sapiens, UniProt P24941)", "CDK2 with cyclin E": "Cyclin-dependent kinase 2, with cyclin E (CDK2, Homo sapiens, UniProt P24941)", "CDK2": "Cyclin-dependent kinase 2 (CDK2, Homo sapiens, UniProt P24941)"}
{"Compound": "CN(C)C1CCN(CC#Cc2nn(C3CCCC3)c3nc(NCc4ccccc4)ncc23)C1 (stereo not drawn)", "target": "CDK2 with cyclin A", "technique": "FRET", "concentration": "10 µM", "inhibition [%]": 4}
{"Compound": "CC/C(=N\\NC(=O)NCc1cccc(O)c1)c1ccc(O)c(C)c1O", "target": "Cyclin-dependent kinase 2, with cyclin A2 (CDK2, Homo sapiens, UniProt P24941)", "concentration": "0.1 µM", "inhibition [%]": 0.5}
{"Compound": "CN1CC(Oc2cnc(C#N)cc2-c2ccn3nc(NC(=O)C4CC4)cc3c2)C1", "target": "CDK2 with cyclin E", "concentration": "1 µM", "inhibition [%]": -13}
{"Compound": "CNc1cccc2cc(C(=O)Nc3ccc(C(=O)O)cc3)c(=O)[nH]c12", "target": "CDK2", "concentration": "10 µM", "inhibition [%]": -0.24}
{"Compound": "Cn1cnc(Br)c1C1=CN(c2ncnc3[nH]cnc23)CCS1", "target": "CDK2", "technique": "radiometric", "concentration": "50 nM", "inhibition [%]": 20.5}
{"Compound": "Nc1nc(Nc2ccc(S(N)(=O)=O)cc2)sc1C(=O)c1ccccc1[N+](=O)[O-]", "target": "CDK2", "concentration": "0.1 µM", "inhibition [%]": "95 to 96"}
{"Compound": "O=C(CSc1nc2nccnc2c(=O)n1CCc1ccccc1)Nc1nccs1", "target": "Cyclin-dependent kinase 2, with cyclin O (CDK2, Homo sapiens, UniProt P24941)", "concentration": "10 µM", "inhibition [%]": 3}
{"Compound": "COc1cc2ncnc(Nc3ccc(Oc4ccccc4)c(C)c3C)c2cc1OC", "target": "CDK2 with cyclin A", "concentration": "1 µM", "inhibition [%]": 1}
{"Compound": "CSc1nc(C)c(-c2ccnc(Nc3ccc(N4CCOCC4)cc3)c2)[nH]1", "target": "CDK2", "concentration": "10 µM", "inhibition [%]": 66.4}
{"Compound": "COc1cc(-c2cc(-c3ccc(N4CCNCC4)cc3)cnc2N)cc(OC)c1OC", "target": "CDK2 with cyclin A", "concentration": "1 µM", "inhibition [%]": 2}
{"Compound": "Cn1cncc1C1=CN(c2ncnc3[nH]cnc23)CCS1", "target": "CDK2", "technique": "radiometric", "concentration": "50 nM", "inhibition [%]": 12.6}
{"Compound": "CCCS(=O)(=O)Nc1ccc(F)c(C(=O)c2c[nH]c3ncc(-c4ccc(Cl)cc4)cc23)c1F", "target": "CDK2 with cyclin E", "concentration": "1 µM", "inhibition [%]": "< 10"}
